The source made the active and inactive calls.
Legend:
Format in all cases: cell-based
[1] = test system: T1, Alpha-crystallin B chain (Homo sapiens), P02511 [R120G]; assay: Inhibition of alpha-crystallin B R120G mutant (unknown origin)-induced intracellular protein aggregation expressed in human HeLa cells at 0.4 uM incubated for 6 to 8 hrs by fluorescence microscopy relative to untreated control
T1 sequence (whole entry): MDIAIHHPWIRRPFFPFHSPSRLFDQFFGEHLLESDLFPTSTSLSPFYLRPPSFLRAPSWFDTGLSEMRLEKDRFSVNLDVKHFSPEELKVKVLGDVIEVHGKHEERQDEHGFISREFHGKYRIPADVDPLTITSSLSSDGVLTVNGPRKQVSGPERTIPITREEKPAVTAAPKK
Procedure, shortened: (§1)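 Cells were transfected with mutant crystallin constructs using Lipofectamine 2000 and cultured for 16 h until the overexpressed mutants formed aggregates. Compounds were then added to the culture medium and incubated for 6~8 h. Aggregate dissolution was scored by fluorescence microscopy. For αB R120G, % inhibition at 0.4 and 4 µM was calculated against DMSO-treated cells; values are mean ± error.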

[2] = test system: T2, Beta-crystallin B2 (Homo sapiens), P43320 [V187E]; assay: Inhibition of beta-crystallin B2 V187E mutant (unknown origin)-induced intracellular protein aggregation expressed in human HLE-B3 cells at 0.4 uM incubated for 6 to 8 hrs by fluorescence microscopy relative to untreated control
T2 sequence (whole entry): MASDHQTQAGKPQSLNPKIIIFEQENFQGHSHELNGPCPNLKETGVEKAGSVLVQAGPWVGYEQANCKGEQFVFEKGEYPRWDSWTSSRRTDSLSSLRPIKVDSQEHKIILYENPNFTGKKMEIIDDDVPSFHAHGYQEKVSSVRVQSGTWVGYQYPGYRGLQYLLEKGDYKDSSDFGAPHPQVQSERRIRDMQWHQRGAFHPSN

[3] = test system: T3, Gamma-crystallin D (Homo sapiens), P07320 [W43R]; assay: Inhibition of gamma-crystallin D W43R mutant (unknown origin)-induced intracellular protein aggregation expressed in human HeLa cells at 0.4 uM incubated for 6 to 8 hrs by fluorescence microscopy relative to untreated control
T3 sequence (whole entry): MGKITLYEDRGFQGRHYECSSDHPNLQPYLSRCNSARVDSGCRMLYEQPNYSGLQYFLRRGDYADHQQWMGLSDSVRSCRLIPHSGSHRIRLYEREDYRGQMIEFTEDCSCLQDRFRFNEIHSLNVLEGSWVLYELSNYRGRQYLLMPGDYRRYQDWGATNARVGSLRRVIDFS

[4] = test system: T3, Gamma-crystallin D (Homo sapiens), P07320 [W43R]; assay: Inhibition of gamma-crystallin D W43R mutant (unknown origin)-induced intracellular protein aggregation expressed in human HeLa cells at 4 uM incubated for 6 to 8 hrs by fluorescence microscopy relative to untreated control
[5] = test system: T4, Gamma-crystallin C (Homo sapiens), P07315 [G129C]; assay: Inhibition of gamma-crystallin C G129C mutant (unknown origin)-induced intracellular protein aggregation expressed in human HeLa cells at 0.4 uM incubated for 6 to 8 hrs by fluorescence microscopy relative to untreated control
T4 sequence (whole entry): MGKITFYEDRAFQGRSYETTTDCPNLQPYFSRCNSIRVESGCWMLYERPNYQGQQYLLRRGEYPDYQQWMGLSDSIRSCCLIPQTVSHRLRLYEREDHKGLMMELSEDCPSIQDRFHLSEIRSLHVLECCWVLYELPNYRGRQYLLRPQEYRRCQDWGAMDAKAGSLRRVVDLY

[6] = test system: T3, Gamma-crystallin D (Homo sapiens), P07320 [W43R]; assay: Inhibition of gamma-crystallin D W43R mutant (unknown origin)-induced intracellular protein aggregation expressed in human HLE-B3 cells at 4 uM incubated for 6 to 8 hrs by fluorescence microscopy relative to untreated control
[7] = test system: T2, Beta-crystallin B2 (Homo sapiens), P43320 [V187E]; assay: Inhibition of beta-crystallin B2 V187E mutant (unknown origin)-induced intracellular protein aggregation expressed in human HeLa cells at 4 uM incubated for 6 to 8 hrs by fluorescence microscopy relative to untreated control
[8] = test system: T4, Gamma-crystallin C (Homo sapiens), P07315 [G129C]; assay: Inhibition of gamma-crystallin C G129C mutant (unknown origin)-induced intracellular protein aggregation expressed in human HLE-B3 cells at 4 uM incubated for 6 to 8 hrs by fluorescence microscopy relative to untreated control
[9] = test system: T2, Beta-crystallin B2 (Homo sapiens), P43320 [V187E]; assay: Inhibition of beta-crystallin B2 V187E mutant (unknown origin)-induced intracellular protein aggregation expressed in human HLE-B3 cells at 4 uM incubated for 6 to 8 hrs by fluorescence microscopy relative to untreated control
[10] = test system: T5, Alpha-crystallin A chain (Homo sapiens), P02489 [Y118D]; assay: Inhibition of alpha-crystallin A Y118D mutant (unknown origin)-induced intracellular protein aggregation expressed in human HLE-B3 cells at 4 uM incubated for 6 to 8 hrs by fluorescence microscopy relative to untreated control
T5 sequence (whole entry): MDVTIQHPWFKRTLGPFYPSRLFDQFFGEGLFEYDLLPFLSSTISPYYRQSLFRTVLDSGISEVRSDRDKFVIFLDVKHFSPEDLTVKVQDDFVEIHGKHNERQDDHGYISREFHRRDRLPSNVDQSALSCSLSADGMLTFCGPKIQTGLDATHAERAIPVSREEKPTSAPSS

[11] = test system: T5, Alpha-crystallin A chain (Homo sapiens), P02489 [Y118D]; assay: Inhibition of alpha-crystallin A Y118D mutant (unknown origin)-induced intracellular protein aggregation expressed in human HeLa cells at 4 uM incubated for 6 to 8 hrs by fluorescence microscopy relative to untreated control
[12] = test system: T3, Gamma-crystallin D (Homo sapiens), P07320 [W43R]; assay: Inhibition of gamma-crystallin D W43R mutant (unknown origin)-induced intracellular protein aggregation expressed in human HLE-B3 cells at […] incubated for 6 to 8 hrs by fluorescence microscopy relative to untreated control
[13] = test system: T5, Alpha-crystallin A chain (Homo sapiens), P02489 [Y118D]; assay: Inhibition of alpha-crystallin A Y118D mutant (unknown origin)-induced intracellular protein aggregation expressed in human HLE-B3 cells at 0.4 uM incubated for 6 to 8 hrs by fluorescence microscopy relative to untreated control
[14] = test system: T2, Beta-crystallin B2 (Homo sapiens), P43320 [V187E]; assay: Inhibition of beta-crystallin B2 V187E mutant (unknown origin)-induced intracellular protein aggregation expressed in human HeLa cells at 0.4 uM incubated for 6 to 8 hrs by fluorescence microscopy relative to untreated control
[15] = test system: T5, Alpha-crystallin A chain (Homo sapiens), P02489 [Y118D]; assay: Inhibition of alpha-crystallin A Y118D mutant (unknown origin)-induced intracellular protein aggregation expressed in human HeLa cells at 0.4 uM incubated for 6 to 8 hrs by fluorescence microscopy relative to untreated control
[16] = test system: T4, Gamma-crystallin C (Homo sapiens), P07315 [G129C]; assay: Inhibition of gamma-crystallin C G129C mutant (unknown origin)-induced intracellular protein aggregation expressed in human HLE-B3 cells at 0.4 uM incubated for 6 to 8 hrs by fluorescence microscopy relative to untreated control
[17] = test system: T4, Gamma-crystallin C (Homo sapiens), P07315 [G129C]; assay: Inhibition of gamma-crystallin C G129C mutant (unknown origin)-induced intracellular protein aggregation expressed in human HeLa cells at 4 uM incubated for 6 to 8 hrs by fluorescence microscopy relative to untreated control
[18] = test system: T1, Alpha-crystallin B chain (Homo sapiens), P02511 [R120G]; assay: Inhibition of alpha-crystallin B R120G mutant (unknown origin)-induced intracellular protein aggregation expressed in human HeLa cells at 4 uM incubated for 6 to 8 hrs by fluorescence microscopy relative to untreated control; procedure, shortened: as §1
[19] = test system: T1, Alpha-crystallin B chain (Homo sapiens), P02511 [R120G]; assay: Inhibition of alpha-crystallin B R120G mutant (unknown origin)-induced intracellular protein aggregation expressed in human HLE-B3 cells at 4 uM incubated for 6 to 8 hrs by fluorescence microscopy relative to untreated control; procedure, shortened: as §1
[20] = test system: T1, Alpha-crystallin B chain (Homo sapiens), P02511 [R120G]; assay: Inhibition of alpha-crystallin B R120G mutant (unknown origin)-induced intracellular protein aggregation expressed in human HLE-B3 cells at 0.4 uM incubated for 6 to 8 hrs by fluorescence microscopy relative to untreated control; procedure, shortened: as §1

Measured: inhibition

C[C@H](CCCC(C)(C)O)[C@H]1CC[C@@]2(C)C3=C(CC[C@]12C)[C@@]1(C)CC[C@H](O)C(C)(C)[C@@H]1CC3
active: all assays above

C[C@H](CCCC(C)(C)O)[C@H]1CC[C@@]2(C)C3=C(CC[C@]12C)[C@@]1(C)C[C@@H](F)[C@@H](O)C(C)(C)[C@@H]1CC3
active: all assays above

C[C@H](CCCC(C)(C)O)[C@H]1CC[C@@]2(C)C3=CC[C@H]4C(C)(C)[C@@H](O)CC[C@]4(C)C3=CC[C@]12C
active: all assays above

C[C@H](CCCC(C)(C)O)[C@H]1CC[C@@]2(C)C3=C(CC[C@]12C)[C@@]1(C)CCC(=O)C(C)(C)[C@@H]1CC3
active: all assays above

C[C@H](CCCC(C)(C)O)[C@H]1CC[C@@]2(C)[C@@]34CC[C@H]5C(C)(C)/C(=N/O)CC[C@]5(C)[C@]3(CC[C@]12C)O4
inactive: all assays above

C[C@H](CCCC(C)(C)O)[C@H]1CC[C@@]2(C)C3=C(CC[C@]12C)[C@@]1(C)C[C@@H](F)[C@H](O)C(C)(C)[C@@H]1CC3
active: all assays above

Source: ChEMBL document CHEMBL4196177, “Synthesis, Evaluation, and Structure-Activity Relationship Study of Lanosterol Derivatives To Reverse Mutant-Crystallin-Induced Protein Aggregation” (J Med Chem, 2018)
